# pIC50: −log10 of the molar value. Active and inactive are the calls of the source. The calls are words filed in the database; no cut-off is given here.
# How the values were obtained:
# [1] = Inhibition of NO synthase activity in mouse B10R cells assessed as LPS-induced NO production after 24 hrs; assay type: cell-based
# Outline: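 B10R macrophages stimulated with […] (0.5 µg/mL). NO-synthase activity was read as NO2- production over 24 h, and an IC50 was derived.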
# [2] = test system: Candida parapsilosis; test: Antimicrobial activity against Candida parapsilosis; assay type: functional, organism-based
# [3] = test system: Staphylococcus aureus; test: Antimicrobial activity against Staphylococcus aureus; assay type: functional, organism-based
# [4] = test system: Candida albicans; test: Antimicrobial activity against Candida albicans; assay type: functional, organism-based
# [5] = test system: Enterococcus faecalis; test: Antimicrobial activity against Enterococcus faecalis; assay type: functional, organism-based
# [6] = test system: Pichia kudriavzevii; test: Antimicrobial activity against Candida krusei; assay type: functional, organism-based
# [7] = Cytotoxicity against mitogen-activated human lymphocytes by MTT assay; assay type: cell-based; conditions: Lymphocyte
# [8] = Cytotoxicity against resting human lymphocytes by MTT assay; assay type: cell-based; conditions: Lymphocyte
# [9] = test system: Escherichia coli; test: Antimicrobial activity against Escherichia coli; assay type: functional, organism-based
# [10] = test system: Streptococcus pyogenes; test: Antimicrobial activity against Streptococcus hemolyticus; assay type: functional, organism-based
# [11] = test system: Candida tropicalis; test: Antimicrobial activity against Candida tropicalis; assay type: functional, organism-based
smiles,measurement,setting,value
CC[C@H](C)[C@H](NC(C)=O)C(=O)N[C@H]1CCCNC(=O)[C@H]([C@@H](C)CC)NC(=O)[C@H]([C@@H](C)CC)NC(=O)[C@@H]2CCCN2C(=O)[C@@H](Cc2ccccc2)NC1=O [PSEUDACYCLIN A],pIC50,[1],4.38
same,inhibition,[2],inactive
same,inhibition,[3],inactive
same,inhibition,[4],inactive
same,inhibition,[5],inactive
same,inhibition,[6],inactive
same,pIC50,[7],4.89
same,pIC50,[8],4.49
same,inhibition,[9],inactive
same,inhibition,[10],inactive
same,inhibition,[11],inactive

# From ChEMBL document CHEMBL1165989, “Characterization of pseudacyclins A-E, a suite of cyclic peptides produced by Pseudallescheria boydii” (J Nat Prod, 2010)
